Calls of active or inactive are those of the source. The rule behind the calls is not given here.
Legend:
Rattus norvegicus = test: Antithrombotic activity in HsdCpd:WU rat thrombosis model with venous stasis assessed as reduction in thrombus weight at 1 to 10 mg/kg, po dosed 90 mins before thrombus induction measured after 15 mins; assay type: functional, organism-based; settings: dose mg/kg 1-10, time 105.0 min
Outline: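 Anesthetized rats, n = 6−10 per dose group. Compound in PEG/water/glycerol or vehicle given by gavage 90 min before induction. Two loose sutures placed on vena cava below left renal vein; thromboplastin 0.5 mg/kg iv into femoral vein, sutures tied after 15 s. Segment removed 15 min later and thrombus weighed.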

[1] = target: T1, Coagulation factor VII (Homo sapiens) (UniProt P08709); test: Inhibition of purified human plasma factor-7a up to 20 uM incubated for 30 mins by fluorescence based based coupled protease reaction assay; settings: dose microM <=20, time 30.0 min
T1 sequence (whole entry): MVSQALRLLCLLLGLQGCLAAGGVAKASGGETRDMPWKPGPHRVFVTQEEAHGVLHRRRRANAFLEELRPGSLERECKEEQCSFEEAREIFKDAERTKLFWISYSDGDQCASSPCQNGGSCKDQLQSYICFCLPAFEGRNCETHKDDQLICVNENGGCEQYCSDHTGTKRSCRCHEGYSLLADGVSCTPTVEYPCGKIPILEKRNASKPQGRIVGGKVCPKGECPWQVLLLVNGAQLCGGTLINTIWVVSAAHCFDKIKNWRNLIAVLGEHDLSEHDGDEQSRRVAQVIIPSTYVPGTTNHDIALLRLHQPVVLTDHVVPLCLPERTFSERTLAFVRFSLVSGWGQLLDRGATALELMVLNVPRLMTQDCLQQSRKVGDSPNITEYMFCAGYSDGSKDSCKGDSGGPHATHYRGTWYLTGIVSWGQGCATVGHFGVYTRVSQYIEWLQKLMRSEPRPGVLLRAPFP
Outline: (§1)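 Final levels: thrombin 0.02 nM; FXa 1.3 nM; FXIa 0.15 nM; plasmin 1.2 nM (substrate 50 μM); tPA 2 nM; kallikrein 0.2 nM; trypsin 0.1 nM; other AMC substrates 5 μM. FVIIa 0.5 pM coupled with tissue factor, factor X 12 nM, FXa substrate 50 μM.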

[2] = MRT in Wistar Hannover rat at 0.3 to 0.5 mg/kg, iv by LC-MS/MS analysis; assay type: ADME, organism-based; settings: in vivo, dose 0.3-0.5 mg/kg, time <=24 hrs
Outline: (§2)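 Male Wistar Hannover rats, catheterized under isoflurane; one day later iv injection into lateral tail vein at 0.3 to 0.5 mg/kg in plasma containing 2% DMSO. Blood sampled via catheter from 0.033 to 24 h. Plasma precipitated with acetonitrile, analysed by LC-MS/MS (10 mM ammonium acetate pH 3.0/acetonitrile gradient). PK parameters calculated from plasma concentrations.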

[3] = Blood clearance in Wistar Hannover rat at 0.3 to 0.5 mg/kg, iv by LC-MS/MS analysis; assay type: ADME, organism-based; settings: whole blood, dose 0.3-0.5 mg/kg, time <=24 hrs; outline: as §2
[4] = Protein binding in rat plasma; assay type: ADME, cell-free; settings: read-out: PPB (converted)
[5] = target: Coagulation factor X (Homo sapiens) (UniProt P00742); test: Inhibition of purified human plasma factor-10a up to 20 uM using Boc-Ile-Glu-Gly-Arg-AMC substrate incubated for 30 mins by fluorescence based assay; settings: dose microM <=20, time 30.0 min; outline: as §1
[6] = Half life in Wistar Hannover rat at 0.3 to 0.5 mg/kg, iv by LC-MS/MS analysis; assay type: ADME, organism-based; settings: in vivo, dose 0.3-0.5 mg/kg, time <=24 hrs; outline: as §2
[7] = target: Tissue-type plasminogen activator (Homo sapiens) (UniProt P00750); test: Inhibition of purified human plasma tPA up to 20 uM using CH3SO2-DPhe-Gly-Arg-AMC substrate incubated for 30 mins by fluorescence based assay; settings: dose microM <=20, time 30.0 min; outline: as §1
[8] = Permeability from apical to basolateral side in human Caco2 cells incubated for 2 hrs by LC-MS/MS analysis; assay type: ADME, cell-based; settings: Caco-2
Outline: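 Caco-2 cells grown 15 d on 0.4 μm inserts, TEER ≥600 Ω. Compound (DMSO stock diluted 100-fold) in HBSS pH 7.4 with 10 mM HEPES and 20 mM glucose, added apically or basolaterally. Incubated 2 h at 37 °C and analysed by LC-MS/MS. Papp = (Vr/P0)·(1/S)·(P2/t); mean and SD.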

Trypsin (Homo sapiens) = Trypsin (Homo sapiens) (UniProt P07477+P07478+P35030); test: Inhibition of purified human plasma trypsin up to 20 uM using Boc-Ile-Glu-Gly-Arg-AMC substrate incubated for 30 mins by fluorescence based assay; assay type: protein assay; settings: dose microM <=20, time 30.0 min; outline: as §1
[9] = target: T2, Nuclear receptor subfamily 1 group I member 2 (Homo sapiens, UniProt O75469); test: Activation of human PXR expressed in human HepG2 cells; assay type: ADME, cell-based
T2 sequence (O75469 whole entry): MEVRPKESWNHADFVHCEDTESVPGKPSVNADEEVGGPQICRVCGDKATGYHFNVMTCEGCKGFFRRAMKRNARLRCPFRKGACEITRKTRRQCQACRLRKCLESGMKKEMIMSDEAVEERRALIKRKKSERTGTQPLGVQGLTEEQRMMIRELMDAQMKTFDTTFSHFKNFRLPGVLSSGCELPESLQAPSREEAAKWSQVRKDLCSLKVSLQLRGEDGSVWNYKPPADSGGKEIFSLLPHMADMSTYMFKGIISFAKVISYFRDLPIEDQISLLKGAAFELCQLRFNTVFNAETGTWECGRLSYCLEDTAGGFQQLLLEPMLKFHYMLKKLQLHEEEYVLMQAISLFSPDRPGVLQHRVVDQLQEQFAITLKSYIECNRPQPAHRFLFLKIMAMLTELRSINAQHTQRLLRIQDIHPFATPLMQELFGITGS
Outline: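 HepG2 cells transiently co-transfected with human PXR and a luciferase reporter under the human CYP3A4 promoter, 48 h before readout. 24 h after seeding, 1:3 serial dilutions (2 nM to 50 μM, 0.5% DMSO) added. Luminescence normalized to rifampicin (100%) and DMSO (0%). MEC is the lowest concentration raising signal above 4-fold SD of DMSO background.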

[10] = Tmax in orally dosed healthy human; assay type: ADME, organism-based; settings: in vivo, po
Plasma = test: Anticoagulation activity in human plasma assessed as drug level causing doubling of prothrombin time incubated for 3 mins; assay type: functional; settings: 0.05 h
Outline: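 Citrated human plasma (0.11 M citrate 1:9, spun ~4000g 15 min) incubated with compound at 37 °C for 3 min. Clotting started with thromboplastin and time to coagulation recorded. Value is the concentration doubling clotting time (PT or aPTT).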

[11] = target: Coagulation factor XI (Homo sapiens) (UniProt P03951); test: Inhibition of purified human plasma factor-11a up to 20 uM using Boc-Glu(OBzl)-Ala-Arg-AMC substrate incubated for 30 mins by fluorescence based assay; settings: dose microM <=20, time 30.0 min; outline: as §1
[12] = AUC/dose in Wistar Hannover rat at 0.3 to 0.5 mg/kg, iv by LC-MS/MS analysis; assay type: ADME, organism-based; settings: in vivo, dose 0.3-0.5 mg/kg, time <=24 hrs; outline: as §2
[13] = Oral bioavailability in Wistar Hannover rat at 1 mg/kg by LC-MS/MS analysis; assay type: ADME, organism-based; settings: in vivo, time <=24 hrs
Outline: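 Catheterized male Wistar Hannover rats dosed by gavage at 1 mg/kg in 10% ethanol/40% PEG/50% water. Blood taken via catheter at 0.083 to 24 h. Plasma precipitated with acetonitrile and analysed by LC-MS/MS. Bioavailability derived against iv dosing at 0.3 to 0.5 mg/kg.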

Chain of Coagulation factor XI (Homo sapiens) (P03951 19-387 limits assumed): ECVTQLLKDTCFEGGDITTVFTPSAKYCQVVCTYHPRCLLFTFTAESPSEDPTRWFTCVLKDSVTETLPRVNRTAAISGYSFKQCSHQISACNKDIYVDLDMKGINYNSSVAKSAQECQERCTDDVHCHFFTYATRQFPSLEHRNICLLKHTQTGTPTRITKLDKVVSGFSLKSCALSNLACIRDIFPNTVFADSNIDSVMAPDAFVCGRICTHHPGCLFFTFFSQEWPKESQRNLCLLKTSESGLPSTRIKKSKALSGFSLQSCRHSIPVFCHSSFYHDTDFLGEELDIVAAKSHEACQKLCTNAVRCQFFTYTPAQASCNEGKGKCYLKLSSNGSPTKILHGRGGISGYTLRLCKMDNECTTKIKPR
Chain of Coagulation factor XI (Homo sapiens) (P03951 388-625 limits assumed): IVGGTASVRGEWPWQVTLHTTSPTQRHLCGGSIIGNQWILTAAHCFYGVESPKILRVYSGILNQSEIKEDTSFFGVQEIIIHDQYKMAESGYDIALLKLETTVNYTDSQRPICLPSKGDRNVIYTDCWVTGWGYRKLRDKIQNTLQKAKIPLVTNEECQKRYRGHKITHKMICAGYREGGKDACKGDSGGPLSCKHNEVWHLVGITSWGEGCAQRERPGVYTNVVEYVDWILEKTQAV
Chain of Tissue-type plasminogen activator (Homo sapiens) (P00750 36-562 limits assumed): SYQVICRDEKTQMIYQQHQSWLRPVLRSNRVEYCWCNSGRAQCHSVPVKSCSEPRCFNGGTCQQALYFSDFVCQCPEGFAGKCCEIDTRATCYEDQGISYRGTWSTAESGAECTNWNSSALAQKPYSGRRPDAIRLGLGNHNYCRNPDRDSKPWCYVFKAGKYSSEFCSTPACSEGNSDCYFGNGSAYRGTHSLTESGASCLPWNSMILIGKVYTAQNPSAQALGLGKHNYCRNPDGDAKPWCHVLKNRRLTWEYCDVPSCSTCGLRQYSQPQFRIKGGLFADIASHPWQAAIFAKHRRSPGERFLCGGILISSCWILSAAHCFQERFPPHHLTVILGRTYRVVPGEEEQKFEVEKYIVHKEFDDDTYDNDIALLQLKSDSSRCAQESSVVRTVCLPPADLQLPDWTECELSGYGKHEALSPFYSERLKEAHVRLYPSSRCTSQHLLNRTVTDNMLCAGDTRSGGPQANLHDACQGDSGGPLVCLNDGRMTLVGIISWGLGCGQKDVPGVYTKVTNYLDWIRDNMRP
Chain of Coagulation factor X (Homo sapiens) (P00742 41-179 limits assumed): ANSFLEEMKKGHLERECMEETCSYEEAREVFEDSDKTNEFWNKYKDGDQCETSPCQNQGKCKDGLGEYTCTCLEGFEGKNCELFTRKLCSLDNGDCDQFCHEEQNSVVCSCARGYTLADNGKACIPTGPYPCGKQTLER
Chain of Coagulation factor X (Homo sapiens) (P00742 235-488 limits assumed): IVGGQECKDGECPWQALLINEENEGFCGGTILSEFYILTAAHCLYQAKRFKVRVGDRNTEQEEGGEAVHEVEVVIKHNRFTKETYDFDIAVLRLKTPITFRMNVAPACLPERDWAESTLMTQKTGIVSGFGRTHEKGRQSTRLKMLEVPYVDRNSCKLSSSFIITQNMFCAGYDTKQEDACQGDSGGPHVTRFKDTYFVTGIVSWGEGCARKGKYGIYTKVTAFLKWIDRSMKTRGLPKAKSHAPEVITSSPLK

Q: Which results are given for `COc1cc(C(=O)N2C[C@H](C)OC[C@@H]2CCO)cc2nc(N[C@H](CF)c3cccc(Cl)c3)oc12`?
A: Activity (Rattus norvegicus): Dose-dependent effect; inhibition [1]: inactive; MRT [2]: 1.2 h; clearance [3]: 51.7 mL/min/kg; fraction unbound [4]: 0.22; inhibition [5]: inactive; half-life [6]: 1.4 h; inhibition [7]: inactive; Papp A→B at 2 h [8]: 13.1 ×10⁻⁶ cm/s; inhibition (Trypsin (Homo sapiens)): inactive; MEC [9]: 1.9 µM; Tmax [10]: 0.75 h; 2PT (Plasma): 1.1 µM; inhibition [11]: inactive; AUC/dose [12]: 0.34 kg·h/L; bioavailability [13]: 38%

Source: ChEMBL document CHEMBL4665889, “Design, Synthesis, and Pharmacological Characterization of a Neutral, Non-Prodrug Thrombin Inhibitor with Good Oral Pharmacokinetics” (J Med Chem, 2020)
